The subject of one assay is Bacillus spizizenii. Nature of the assay: Antimicrobial activity against Bacillus subtilis ATCC 6633 after 24 hrs by two-fold broth dilution method. The assay is classed as functional. Particulars: ATCC 6633, 24 h. The method, boiled down:
(§1)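 Bacteria were cultivated on Mueller Hinton medium and inoculated at 5·10⁵ bacteria/mL. Compounds were dissolved in DMSO, with DMSO loaded as the negative control. Samples were incubated at 37 °C for 24 h. The dilution susceptibility method followed the NCCLS standard for aerobically growing bacteria.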
For orientation: Broth dilution looks for growth in wells or tubes with falling amounts of substance.

For a further assay, the system named is Staphylococcus aureus. Kind of assay: Antimicrobial activity against Staphylococcus aureus ATCC 6538 after 24 hrs by two-fold broth dilution method. The assay is classed as functional. As to conditions: ATCC 6538, 24 h. The method, boiled down: as §1
Another assay concerns Escherichia coli. Nature of the assay: Antimicrobial activity against Escherichia coli ATCC 8739 after 24 hrs by two-fold broth dilution method. As to conditions: ATCC 8739, 24 h. The assay is classed as functional. An outline of the steps: as §1
A further assay relates to Haemophilus influenzae. Kind of assay: Antimicrobial activity against Haemophilus influenzae ATCC 19418 after 24 hrs by two-fold broth dilution method. The assay is classed as functional. Particulars: ATCC 19418, 24 h. The method, boiled down:
as §1

Assay [1] relates to Saccharomyces cerevisiae. Kind of assay: Antimicrobial activity against Saccharomyces cerevisiae ATCC 9763 up to 100 ug/ml after 48 hrs by two-fold broth dilution method. The assay is classed as functional, organism-based. The method, boiled down: (§2)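 Fungi (yeasts C. tropicalis and S. cerevisiae, mould A. niger) grown in Sabouraud dextrose broth. Inoculum was 1·10³ fungi/mL. Compounds were dissolved in DMSO, which was also loaded as the negative control. Incubation was 30 °C for 48 h. The broth dilution method followed NCCLS reference methods for yeasts and filamentous fungi.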

Assay [2] concerns Candida tropicalis. Kind of assay: Antimicrobial activity against Candida tropicalis ATCC 1369 up to 100 ug/ml after 48 hrs by two-fold broth dilution method. The assay is classed as functional, organism-based. An outline of the steps:
as §2

For assay [3], the system named is Aspergillus niger. Nature of the assay: Antimicrobial activity against Aspergillus niger ATCC 6275 up to 100 ug/ml after 48 hrs by two-fold broth dilution method. The assay is classed as functional, organism-based. The method, boiled down:
as §2

Assay [4] deals with Candida tropicalis. Kind of assay: Antimicrobial activity against Candida tropicalis ATCC 1369 after 48 hrs by two-fold broth dilution method. The assay is classed as functional. Particulars: ATCC 1369, 48 h. An outline of the steps:
as §2

The subject of assay [5] is Aspergillus niger. Kind of assay: Antimicrobial activity against Aspergillus niger ATCC 6275 after 48 hrs by two-fold broth dilution method. The assay is classed as functional. Particulars: ATCC 6275, 48 h. The method, boiled down:
as §2

For assay [6], the system named is Saccharomyces cerevisiae. Nature of the assay: microbe, parasite or virus in culture. As to conditions: ATCC 9763, 48 h.

Values after ≈ are worked out from the molar mass of the structure shown. Active and inactive are the calls of the source. No cut-off for these calls is given here.

For `Cc1ccc(-c2c(F)cc3c(=O)c(C(=O)O)cn(C4CC4)c3c2[N+](=O)[O-])cc1`, the MIC against Bacillus spizizenii is 15 ng/mL (≈ 0.0392 µM); in the assay on Staphylococcus aureus it was 150 ng/mL (≈ 0.392 µM); with Escherichia coli, 3000 ng/mL (≈ 7.85 µM); with Haemophilus influenzae, 30 ng/mL (≈ 0.0785 µM). For the same compound, the result with Saccharomyces cerevisiae [1], in the assay with Candida tropicalis [2] and in the assay on Aspergillus niger [3] was inactive.

As to `Clc1ccc(COC(Cn2ccnc2)c2ccc(Cl)cc2Cl)c(Cl)c1` (stereo unspecified) [MICONAZOLE], the result in the assay with Saccharomyces cerevisiae [1], with Candida tropicalis [2] and with Aspergillus niger [3] was inactive. In addition, the MIC against Candida tropicalis [4] was 6000 ng/mL (≈ 14.4 µM); in the assay with Aspergillus niger [5] it was 3000 ng/mL (≈ 7.21 µM); with Saccharomyces cerevisiae [6], 12000 ng/mL (≈ 28.8 µM).

Take `COc1ccc(-c2c(F)cc3c(=O)c(C(=O)O)cn(C4CC4)c3c2[N+](=O)[O-])cc1`: the MIC against Bacillus spizizenii was 30 ng/mL (≈ 0.0753 µM); against Staphylococcus aureus, 150 ng/mL (≈ 0.377 µM); with Escherichia coli, 25000 ng/mL (≈ 62.8 µM); in the assay on Haemophilus influenzae, 150 ng/mL (≈ 0.377 µM). Also, the result with Saccharomyces cerevisiae [1], in the assay with Candida tropicalis [2] and in the assay on Aspergillus niger [3] was inactive.

In the case of `COc1c(C)cc(-c2c(F)cc3c(=O)c(C(=O)O)cn(C4CC4)c3c2[N+](=O)[O-])cc1C`, the MIC against Bacillus spizizenii stood at 0.07 ng/mL (≈ 0.000164 µM); with Staphylococcus aureus it was 3 ng/mL (≈ 0.00704 µM); in the assay on Escherichia coli it was 25000 ng/mL (≈ 58.6 µM); in the assay with Haemophilus influenzae it was 15 ng/mL (≈ 0.0352 µM). In addition, the outcome in the assay on Saccharomyces cerevisiae [1], in the assay on Candida tropicalis [2] and in the assay on Aspergillus niger [3] was inactive.

Consider `O=C(O)c1cn(C2CC2)c2c([N+](=O)[O-])c(-c3ccccc3)c(F)cc2c1=O`, for which the MIC stood at 15 ng/mL (≈ 0.0407 µM) in the assay with Bacillus spizizenii, 150 ng/mL (≈ 0.407 µM) in the assay with Staphylococcus aureus, 3000 ng/mL (≈ 8.15 µM) with Escherichia coli and 150 ng/mL (≈ 0.407 µM) against Haemophilus influenzae. Besides, the outcome in the assay with Saccharomyces cerevisiae [1], in the assay on Candida tropicalis [2] and with Aspergillus niger [3] was inactive.

As for `O=C(O)c1cn(C2CC2)c2c([N+](=O)[O-])c(-c3ccc(F)cc3)c(F)cc2c1=O`, the MIC is 15 ng/mL (≈ 0.0388 µM) with Bacillus spizizenii, 150 ng/mL (≈ 0.388 µM) with Staphylococcus aureus, 3000 ng/mL (≈ 7.77 µM) against Escherichia coli and 70 ng/mL (≈ 0.181 µM) against Haemophilus influenzae. Moreover, the outcome in the assay on Saccharomyces cerevisiae [1], with Candida tropicalis [2] and with Aspergillus niger [3] was inactive.

The values above are taken from ChEMBL document CHEMBL3351260, “A new efficient route to 7-aryl-6-fluoro-8-nitroquinolones as potent antibacterial agents” (2014).
